# Assay results of several laboratories.
# Each line is one published result; the experiments were not run side by side. pIC50: −log10 of the molar value.
SMILES,target or system,test,system,conditions,quantity,result
COc1nc(-c2cccc(-c3ccccc3)c2C)ccc1CNCCNC(=O)CCCCCCCCCCC(=O)N1CCN(CCNC(=O)c2cc3c(=O)n4cccc(C)c4nc3n(CCc3cccs3)c2=N)CC1,,,"male Sprague-Dawley rat, plasma","oral, 40 mg/kg",half-life,6.8 h
C[C@H]1Oc2cc(cnc2N)-c2c(nn(C)c2C#N)CN(C)C(=O)c2ccc(F)cc21,,,"male Sprague-Dawley rat, brain","oral, 10 mg/kg, 24 h, single dose",concentration,16.4 ng/g
Cc1ccc(-c2nn(-c3ccccc3)cc2C=Nc2c(N)nc(S)nc2O)cc1,MCF-10A,cell growth or viability,,48 h,CC50,> 20 µM
O=c1c2ccc(OCc3cccc(C(F)(F)F)c3)cc2[nH]c2ccc(Cl)c(F)c12,,metabolic stability,"mouse, liver microsomes","1 µM, pH 7.4",half-life,> 1 h
Cc1cc(S(=O)(=O)N[C@H]2CC[C@H](CN3CCN(c4cccc(NC5CCC(=O)NC5=O)c4)CC3)CC2)ccc1Nc1ncc(C(F)(F)F)c(N2CCC[C@](C)(O)C2)n1 (stereo partly shown),MDCK,,Caco-2,"1 µM, 2 h, pH 7.4",Papp A→B,2.9 ×10⁻⁶ cm/s
CC(=O)N1N=C(c2ccc(NC(=O)CN3CCN(c4ccc(Cl)cc4)CC3)cc2)CC1c1ccc(Cl)cc1Cl (stereo not shown),MCF-10A,"cell growth or viability, MTT",,"50 µM, 96 h",viability,91%
Cc1cc(S(=O)(=O)N[C@H]2CC[C@H](CN3CCN(c4ccc(C5CCC(=O)NC5=O)c(Cl)c4)CC3)CC2)ccc1Nc1ncc(C(F)(F)F)c(N2CCC[C@](C)(O)C2)n1 (stereo partly shown),MDCK,,Caco-2,"1 µM, 2 h, pH 7.4",Papp A→B,1.3 ×10⁻⁶ cm/s
O=c1c2ccc(Oc3ccccc3OC(F)(F)F)cc2[nH]c2cc(Cl)cc(F)c12,,metabolic stability,"mouse, liver microsomes","1 µM, pH 7.4",half-life,0.723 h
CC(=O)N1N=C(c2ccc(NC(=O)CN3CCN(c4ccc(Cl)cc4)CC3)cc2)CC1c1ccco1 (stereo not shown),MCF-10A,"cell growth or viability, MTT",,"50 µM, 96 h",viability,84%
CNS(=O)(=O)c1ccc(Nc2ncc(C(F)(F)F)c([C@H]3CC[C@@](C)(O)CC3)n2)c(C)c1,MDCK,,Caco-2,"1 µM, 2 h, pH 7.4",Papp A→B,7.6 ×10⁻⁶ cm/s
O=c1c2ccc(Oc3ccc(OC(F)(F)F)cc3)cc2[nH]c2cc(Cl)c(F)cc12,,metabolic stability,"mouse, liver microsomes","1 µM, pH 7.4",half-life,> 1 h
O=C(CN1CCN(c2ccc(Cl)cc2)CC1)Nc1ccc(C(=O)C=Cc2ccco2)cc1,MCF-10A,"cell growth or viability, MTT",,"50 µM, 96 h",viability,90%
Cc1cc(S(=O)(=O)N[C@]2(C)C[C@@H](N3CCN(CC4CCN(c5ccc6c(c5F)n(C)c(=O)n6C5CCC(=O)NC5=O)CC4)CC3)C2)ccc1Nc1ncc(C(F)(F)F)c(N2CCC[C@](C)(O)C2)n1 (stereo partly shown),MDCK,,Caco-2,"1 µM, 2 h, pH 7.4",Papp A→B,1.5 ×10⁻⁶ cm/s
Nc1nc(S)nc(O)c1N=Cc1cn(-c2ccccc2)nc1-c1ccc(Cl)cc1,MCF-10A,cell growth or viability,,48 h,CC50,> 40 µM
CC(C)(C)OC(=O)N1CCC(Oc2ccc3c(=O)c4c(F)cc(Cl)cc4[nH]c3c2)CC1,,metabolic stability,"mouse, liver microsomes","1 µM, pH 7.4",half-life,> 1 h
Cc1ccc(C=CC(=O)c2ccc(NC(=O)CN3CCN(c4ccc(Cl)cc4)CC3)cc2)cc1,MCF-10A,"cell growth or viability, MTT",,"50 µM, 96 h",viability,89%
O=c1c2ccc(OCc3cccc(OC(F)(F)F)c3)cc2[nH]c2cc(Cl)cc(F)c12,,metabolic stability,"mouse, liver microsomes","1 µM, pH 7.4",half-life,> 1 h
COc1ccc(N2CCN(CC(=O)Nc3ccc(C4=NN(C(C)=O)C(c5cc(OC)c(OC)c(OC)c5)C4)cc3)CC2)cc1 (stereo not shown),MCF-10A,"cell growth or viability, MTT",,"50 µM, 96 h",viability,91%
O=c1c2c([nH]c3ccc(Oc4ccc(OC(F)(F)F)cc4)cc13)CCCC2,,metabolic stability,"mouse, liver microsomes","1 µM, pH 7.4",half-life,0.592 h
COc1ccc(N2CCN(CC(=O)Nc3ccc(C4=NN(C(C)=O)C(c5ccc(Br)cc5)C4)cc3)CC2)cc1 (stereo not shown),MCF-10A,"cell growth or viability, MTT",,"50 µM, 96 h",viability,86%
Cc1cc(S(=O)(=O)NC2CC(N3CCN(CC4CCN(c5cccc6c5n(C)c(=O)n6C5CCC(=O)NC5=O)CC4)C4(CC4)C3)C2)ccc1Nc1ncc(C(F)(F)F)c(N2CCC[C@](C)(O)C2)n1 (stereo partly shown),MDCK,,Caco-2,"1 µM, 2 h, pH 7.4",Papp A→B,0.7 ×10⁻⁶ cm/s
COc1ccc(N2CCN(CC(=O)Nc3ccc(C(=O)C=Cc4ccco4)cc3)CC2)cc1,MCF-10A,"cell growth or viability, MTT",,"50 µM, 96 h",viability,82%
O=C(O)COc1cccc(-c2nc(Nc3ccc4[nH]ncc4c3)c3ccccc3n2)c1,"Solute carrier family 22 member 6 (SLC22A6, Homo sapiens, UniProt Q4U2R8)","transporter uptake, inhibitor, radiometric",,,pIC50,< 3.30
COc1ccc(N2CCN(CC(=O)Nc3ccc(C(=O)C=Cc4ccc(Cl)cc4Cl)cc3)CC2)cc1,MCF-10A,"cell growth or viability, MTT",,"50 µM, 96 h",viability,86%
CNS(=O)(=O)c1ccc(Nc2ncc(C(F)(F)F)c(N3CCC(C)(O)CC3)n2)c(C)c1,MDCK,,Caco-2,"1 µM, 2 h, pH 7.4",Papp A→B,9 ×10⁻⁶ cm/s
CCCCN(CCCC)CCCOc1ccc2c(=O)c3c([nH]c2c1)CCCC3,,metabolic stability,"mouse, liver microsomes","1 µM, pH 7.4",half-life,0.638 h
CNS(=O)(=O)c1ccc(Nc2ncc3cc(Cl)c(=O)n(C4CCCC4)c3n2)c(C)c1,MDCK,,Caco-2,"1 µM, 2 h, pH 7.4",Papp A→B,3.6 ×10⁻⁶ cm/s
O=c1c2cc(F)c(Oc3ccc(OC(F)(F)F)cc3)cc2[nH]c2cc(Cl)cc(F)c12,,metabolic stability,"mouse, liver microsomes","1 µM, pH 7.4",half-life,> 1 h
